According to ChEMBL document CHEMBL3414437, “Synthesis of CDDO-amino acid-nitric oxide donor trihybrids as potential antitumor agents against both drug-sensitive and drug-resistant colon cancer” (J Med Chem, 2015):
Calls of active or inactive are those of the source. The calls are words filed in the database; no cut-off is given here.

Key:
Mus musculus [1] = experiment: Toxicity in nude BALB/c mouse xenografted with FU-resistant human HCT8 cells assessed as abnormal size changes in kidney at 59.4 umol/kg administered as via oral gavage daily for 21 days; format: organism-based, HCT-8; conditions: in vivo, 504 h
Summary of the method: (§1)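 Male BALB/c nude mice aged 6-8 weeks, implanted s.c. in the right flank with HCT-8/5-FU cells (2 × 10^6). Once tumors reached 180-200 mm3 (days 9-11), randomized to daily gavage for 21 days in cremophor-EL/DMSO/PBS (1:1:8), 0.2 mL. At the end, liver, kidney, lung and heart checked for size, colour and weight. n = 8 per group.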

Mus musculus [2] = experiment: Toxicity in nude BALB/c mouse xenografted with FU-resistant human HCT8 cells assessed as abnormal weight changes in heart at 59.4 umol/kg administered as via oral gavage daily for 21 days; format: organism-based, HCT-8; conditions: in vivo, 504 h; summary of the method: as §1
Mus musculus [3] = experiment: Toxicity in nude BALB/c mouse xenografted with FU-resistant human HCT8 cells assessed as abnormal size changes in heart at 59.4 umol/kg administered as via oral gavage daily for 21 days; format: organism-based, HCT-8; conditions: in vivo, 504 h; summary of the method: as §1
[4] = biological target: Signal transducer and activator of transcription 3 (Homo sapiens) (UniProt P40763); experiment: Inhibition of STAT3 protein phosphorylation in FU-resistant human HCT8 cells at 1 uM incubated for 24 hrs by Western blotting method; format: cell-based; conditions: HCT-8
Summary of the method: (§2)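 Cells (1 x 10^6) grown 24 h in 6 cm dishes, then exposed in duplicate for 24 h to 0.25, 0.5 or 1 µM compound, with or without PTIO. Lysates (20 µg/lane) were run on 7.5% SDS-PAGE, blotted to PVDF and blocked in 5% milk. HRP secondaries with ECL detection; bands quantified by densitometry against β-actin or GAPDH. Three separate experiments, mean ± SD.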

[5] = biological target: RAC-alpha serine/threonine-protein kinase (Homo sapiens) (UniProt P31749); experiment: Inhibition of AKT protein phosphorylation in human HCT8 cells at 1 uM incubated for 24 hrs by Western blotting method; format: cell-based; conditions: HCT-8; summary of the method: as §2
Mus musculus [6] = experiment: Toxicity in nude BALB/c mouse xenografted with FU-resistant human HCT8 cells assessed as abnormal color changes in liver at 59.4 umol/kg administered as via oral gavage daily for 21 days; format: organism-based, HCT-8; conditions: in vivo, 504 h; summary of the method: as §1
[7] = biological target: RAC-alpha serine/threonine-protein kinase (Homo sapiens) (UniProt P31749); experiment: Inhibition of AKT protein phosphorylation in FU-resistant human HCT8 cells at 1 uM incubated for 24 hrs by Western blotting method; format: cell-based; conditions: HCT-8; summary of the method: as §2
HCT-8 [8] = experiment: (§3) Antiproliferative activity against 5-FU resistant human HCT8 cells assessed as inhibition of cell proliferation at 1 uM after 72 hrs by MTT assay; format: functional
Summary of the method: (§4)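 Cells grown in DMEM with 10% FBS and exposed to compound at 1 µM for 72 h. Proliferation measured by MTT at 570 nm and expressed as % inhibition versus untreated cells. Mean ± SD of three independent experiments.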

[9] = biological target: Signal transducer and activator of transcription 3 (Homo sapiens) (UniProt P40763); experiment: Inhibition of STAT3 protein phosphorylation in human HCT8 cells at 0.25 to 1 uM incubated for 24 hrs by Western blotting method; format: cell-based; conditions: HCT-8; summary of the method: as §2
Mus musculus [10] = experiment: Toxicity in nude BALB/c mouse xenografted with FU-resistant human HCT8 cells assessed as abnormal color changes in lung at 17.8 to 35.7 umol/kg administered as via oral gavage daily for 21 days; format: organism-based, HCT-8; conditions: in vivo, 504 h; summary of the method: as §1
HCT-8 [11] = experiment: Antiproliferative activity against human HCT8 cells assessed as inhibition of cell proliferation at 0.25 uM after 24 hrs by MTT assay; format: functional, cell-based
HCT-8 [12] = experiment: Induction of apoptosis in 5-FU resistant human HCT8 cells incubated for 24 hrs by FITC-Annexin-V and propidium iodide staining based flow cytometry; format: functional, cell-based
[13] = biological target: Signal transducer and activator of transcription 3 (Homo sapiens) (UniProt P40763); experiment: Inhibition of STAT3 protein phosphorylation in FU-resistant human HCT8 cells at 0.25 to 1 uM incubated for 24 hrs by Western blotting method; format: cell-based; conditions: HCT-8; summary of the method: as §2
HCT-8 [14] = experiment: Induction of nitric oxide release in human HCT8 cells at 150 uM incubated for 150 mins after 150 mins of pre-treatment with 0.75 uM to 192 uM pepT1 substrate Gly-Sar by Griess assay; format: functional, cell-based
Summary of the method: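 Cells pretreated with Gly-Sar (0.75–192 µM, nine levels) for 150 min, then given compound at 150 µM for 150 min. Intracellular nitrite in lysates measured with Griess reagent (10 min, 37 °C, 540 nm) against a sodium nitrite standard curve. Mean ± SD of three experiments.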

HCT-8 [15] = experiment: Inhibition of P-gp protein expression in FU-resistant human HCT8 cells at 0.25 to 1 uM incubated for 24 hrs by Western blotting method; format: functional, cell-based; summary of the method: as §2
Mus musculus [16] = experiment: Toxicity in nude BALB/c mouse xenografted with FU-resistant human HCT8 cells assessed as abnormal weight changes in lung at 17.8 to 35.7 umol/kg administered as via oral gavage daily for 21 days; format: organism-based, HCT-8; conditions: in vivo, 504 h
Summary of the method: (§5)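 Male BALB/c nude mice, 6-8 weeks old, inoculated s.c. in right flank with HCT-8/5-FU cells (2 × 10^6/mouse). Once tumors reached 180-200 mm3 (9-11 days post-implantation), mice were randomized and dosed by gavage daily for 21 consecutive days in cremophor-EL/DMSO/PBS (1:1:8) (vehicle alone 0.2 mL). Body weights recorded on day 1 and day 21. Organ size, color and weights were inspected for liver, kidney, lung and heart. n = 8 per group; mean ± SD.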

Mus musculus [17] = experiment: Toxicity in ICR mouse assessed as abnormality in eating behavior at 0.60 x 10^3 to 2.38 x 10^3 umol/kg administered as single dose via oral gavage measured up to 14 days post treatment; format: organism-based; conditions: in vivo, 336 h
Summary of the method: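 Adult ICR mice of either sex were randomised and given a single oral gavage dose of 500, 1000, 1500 or 2000 mg/kg in cremophor-EL/DMSO/PBS (1:1:8). Survival, behaviour, water and food intake, body weight and activity were monitored for up to 14 days. Body weights were taken on days 0, 7 and 14.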

Mus musculus [18] = experiment: Toxicity in nude BALB/c mouse xenografted with FU-resistant human HCT8 cells assessed as body weight level at 35.7 umol/kg administered as via oral gavage daily for 21 days (reference value: 21.1 +/- 1.5 g); format: organism-based, HCT-8; conditions: in vivo, 504 h; summary of the method: as §5
HCT-8 [19] = experiment: Inhibition of P-gp protein expression in FU-resistant human HCT8 cells at 1 uM in presence of NO scavenger carboxy-PTIO incubated for 24 hrs by Western blotting method; format: functional, cell-based; summary of the method: as §2
Mus musculus [20] = experiment: Toxicity in nude BALB/c mouse xenografted with FU-resistant human HCT8 cells assessed as abnormal color changes in heart at 17.8 to 35.7 umol/kg administered as via oral gavage daily for 21 days; format: organism-based, HCT-8; conditions: in vivo, 504 h; summary of the method: as §1
[21] = biological target: RAC-alpha serine/threonine-protein kinase (Homo sapiens) (UniProt P31749); experiment: Inhibition of AKT protein phosphorylation in human HCT8 cells at 0.25 to 1 uM incubated for 24 hrs by Western blotting method; format: cell-based; conditions: HCT-8; summary of the method: as §2
HCT-8 [22] = experiment: Inhibition of BCRP protein expression in FU-resistant human HCT8 cells at 1 uM in presence of NO scavenger carboxy-PTIO incubated for 24 hrs by Western blotting method; format: functional, cell-based; summary of the method: as §2
[23] = as §3; format: functional; conditions: HCT-8, 72 h, read-out: GI; summary of the method: as §4
Mus musculus [24] = experiment: Toxicity in nude BALB/c mouse xenografted with FU-resistant human HCT8 cells assessed as abnormal color changes in liver at 17.8 to 35.7 umol/kg administered as via oral gavage daily for 21 days; format: organism-based, HCT-8; conditions: in vivo, 504 h; summary of the method: as §1

Chain of Signal transducer and activator of transcription 3 (Homo sapiens) (P40763 whole entry): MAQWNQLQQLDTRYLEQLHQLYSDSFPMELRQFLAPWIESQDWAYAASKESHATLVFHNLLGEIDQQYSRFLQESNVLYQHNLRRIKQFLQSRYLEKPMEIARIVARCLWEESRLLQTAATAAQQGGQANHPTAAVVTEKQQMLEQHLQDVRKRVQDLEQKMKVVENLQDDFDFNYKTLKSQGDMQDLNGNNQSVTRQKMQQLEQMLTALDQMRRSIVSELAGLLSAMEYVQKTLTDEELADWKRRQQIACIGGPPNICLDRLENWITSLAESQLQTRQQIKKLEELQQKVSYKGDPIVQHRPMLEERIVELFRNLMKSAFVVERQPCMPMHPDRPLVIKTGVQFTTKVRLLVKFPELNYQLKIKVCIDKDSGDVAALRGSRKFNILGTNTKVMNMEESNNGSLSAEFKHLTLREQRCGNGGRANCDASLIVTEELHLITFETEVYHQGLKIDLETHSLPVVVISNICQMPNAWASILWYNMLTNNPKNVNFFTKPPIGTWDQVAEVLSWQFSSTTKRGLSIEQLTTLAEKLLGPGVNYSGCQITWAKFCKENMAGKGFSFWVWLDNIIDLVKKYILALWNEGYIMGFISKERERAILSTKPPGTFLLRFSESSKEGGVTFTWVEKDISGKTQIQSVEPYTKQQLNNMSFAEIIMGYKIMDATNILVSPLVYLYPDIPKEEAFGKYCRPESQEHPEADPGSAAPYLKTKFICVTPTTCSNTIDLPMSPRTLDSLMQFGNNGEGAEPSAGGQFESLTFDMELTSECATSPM
Chain of RAC-alpha serine/threonine-protein kinase (Homo sapiens) (P31749 whole entry): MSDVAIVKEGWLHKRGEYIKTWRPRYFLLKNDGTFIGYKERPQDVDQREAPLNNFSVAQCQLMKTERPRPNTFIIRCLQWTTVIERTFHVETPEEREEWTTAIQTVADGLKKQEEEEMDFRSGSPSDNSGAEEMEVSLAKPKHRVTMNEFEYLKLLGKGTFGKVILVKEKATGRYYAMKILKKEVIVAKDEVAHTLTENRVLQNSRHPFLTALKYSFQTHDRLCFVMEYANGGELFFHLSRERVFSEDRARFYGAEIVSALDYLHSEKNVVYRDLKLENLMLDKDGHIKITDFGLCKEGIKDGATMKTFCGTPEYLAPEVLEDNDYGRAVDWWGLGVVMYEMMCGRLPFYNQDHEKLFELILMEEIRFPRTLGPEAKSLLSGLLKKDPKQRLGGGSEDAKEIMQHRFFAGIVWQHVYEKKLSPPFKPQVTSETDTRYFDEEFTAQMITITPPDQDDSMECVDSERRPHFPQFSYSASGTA

Q: Which Activity (Mus musculus [1]) does the source give for `COC(=O)[C@]12CCC(C)(C)C[C@H]1[C@H]1C(=O)C=C3[C@@]4(C)C=C(C#N)C(=O)C(C)(C)[C@@H]4CC[C@@]3(C)[C@]1(C)CC2` [BARDOXOLONE METHYL] here?
A: Non-toxic

Q: What about the Activity (Mus musculus [2]) of the same compound?
A: Non-toxic

Q: And the Activity (Mus musculus [3])?
A: Non-toxic

Q: What about the inhibition [4] of the same compound?
A: Active

Q: What about the inhibition [5] of the same compound?
A: Active

Q: And the Activity (Mus musculus [6])?
A: Non-toxic

Q: What about the inhibition [7] of the same compound?
A: Active

Q: And the “growth inhibition (GI)” value (HCT-8 [8])?
A: Active

Q: Which results are given for `CC1(C)CC[C@]2(C(=O)NCC(=O)OCC#CCOc3no[n+]([O-])c3S(=O)(=O)c3ccccc3)CC[C@]3(C)[C@H](C(=O)C=C4[C@@]5(C)C=C(C#N)C(=O)C(C)(C)[C@@H]5CC[C@]43C)[C@@H]2C1`?
A: inhibition [9]: Dose-dependent effect; Activity (Mus musculus [10]): Non-toxic; Activity (HCT-8 [11]): Active; Activity (HCT-8 [12]): Dose-dependent effect; inhibition [13]: Dose-dependent effect; Activity (HCT-8 [14]): inactive; inhibition (HCT-8 [15]): Dose-dependent effect; Activity (Mus musculus [16]): Non-toxic; Activity (Mus musculus [17]): Non-toxic; Activity (Mus musculus [18]): 16.7 g; inhibition (HCT-8 [19]): inactive; Activity (Mus musculus [20]): Non-toxic; inhibition [21]: Dose-dependent effect; inhibition (HCT-8 [22]): inactive; inhibition of growth at 1 µM [23]: > 90%; Activity (Mus musculus [24]): Non-toxic
